Source: ChEMBL document CHEMBL3758073, “Synthesis and Biochemical Evaluation of 3-Phenoxy-1,4-diarylazetidin-2-ones as Tubulin-Targeting Antitumor Agents” (J Med Chem, 2016)
Calls of active or inactive are those of the source. No cut-off for these calls is given here.

How the values were obtained:
MCF7 [1] = test: Cytotoxicity against human MCF7 cells assessed as induction of cell death at 10 uM after 72 hrs by LDH assay; format: cell-based; details: mcf7, 72 h
Procedure, shortened: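 Cell death in MCF-7 measured by LDH release. Seeding and dosing as for the MTT assay; after 72 h, lysis solution added to blank wells for 1 h to give 100% death. Supernatant mixed with substrate (INT to formazan) for 30 min at rt in the dark, then stopped and read at 490 nm. Percentage cell death reported at 10 μM; assays in triplicate.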

MCF7 [2] = test: Antiproliferative activity against human MCF7 cells assessed as cell viability pre-incubated for 24 hrs with CO2 followed by compound addition after 72 hrs by MTT assay; format: functional, cell-based
Procedure, shortened: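 MCF-7 grown in Eagle's MEM with 10% FBS, 2 mM L-glutamine, penicillin/streptomycin and 1% non-essential amino acids. Cells seeded at 2.5 x 10⁴ cells/mL, 24 h at 37 °C, then dosed from ethanol stocks over 1 nM–100 µM (vehicle 1% v/v ethanol) for 72 h. MTT at 1 mg/mL final, 2 h in the dark, DMSO solubilisation. Viability set against untreated controls; IC50 is the mean of three experiments in triplicate.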

MCF7 [3] = test: Binding affinity to beta-Tubulin in human MCF7 cells assessed as inhibition of protein-EBI adduct formation at Cys239 and Cys354 at 10 uM pre-incubated for 2 hrs followed by EBI addition after 1.5 hrs by Western blot analysis; format: cell-based
Procedure, shortened: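 MCF-7 seeded at 5×10^4 cells/well and incubated overnight. Treated 2 h with test agent at 10 μM or with vehicle (0.1% v/v ethanol), then with N,N'-ethylene-bis(iodoacetamide) for a further 1.5 h. Cells washed in ice-cold PBS and lysed in Laemmli buffer. SDS-PAGE, PVDF transfer and β-tubulin immunoblot to detect the faster-migrating β-tubulin–EBI adduct. Three independent experiments.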

Tubulin (Sus scrofa) = Tubulin (Sus scrofa) (UniProt P02554+P02550); test: Inhibition of porcine tubulin polymerization assessed as inhibition of tubulin assembly Vmax rate at 10 uM by spectrophotometric analysis; format: protein assay
Chain of Tubulin (Sus scrofa) (P02550 whole entry, looked up): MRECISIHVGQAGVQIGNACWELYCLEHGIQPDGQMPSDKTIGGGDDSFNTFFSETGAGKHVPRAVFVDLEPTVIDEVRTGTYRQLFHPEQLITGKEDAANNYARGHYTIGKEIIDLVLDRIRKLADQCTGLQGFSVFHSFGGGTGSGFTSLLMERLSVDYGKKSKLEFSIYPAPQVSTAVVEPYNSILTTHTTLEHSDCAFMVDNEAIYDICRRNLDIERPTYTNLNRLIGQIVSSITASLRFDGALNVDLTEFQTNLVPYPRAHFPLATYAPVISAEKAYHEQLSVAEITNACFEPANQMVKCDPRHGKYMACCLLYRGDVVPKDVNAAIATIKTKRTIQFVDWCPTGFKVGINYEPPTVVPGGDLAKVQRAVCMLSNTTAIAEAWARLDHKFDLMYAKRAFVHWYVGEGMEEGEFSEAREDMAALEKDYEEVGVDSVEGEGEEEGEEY
Chain of Tubulin (Sus scrofa) (P02554 whole entry, looked up): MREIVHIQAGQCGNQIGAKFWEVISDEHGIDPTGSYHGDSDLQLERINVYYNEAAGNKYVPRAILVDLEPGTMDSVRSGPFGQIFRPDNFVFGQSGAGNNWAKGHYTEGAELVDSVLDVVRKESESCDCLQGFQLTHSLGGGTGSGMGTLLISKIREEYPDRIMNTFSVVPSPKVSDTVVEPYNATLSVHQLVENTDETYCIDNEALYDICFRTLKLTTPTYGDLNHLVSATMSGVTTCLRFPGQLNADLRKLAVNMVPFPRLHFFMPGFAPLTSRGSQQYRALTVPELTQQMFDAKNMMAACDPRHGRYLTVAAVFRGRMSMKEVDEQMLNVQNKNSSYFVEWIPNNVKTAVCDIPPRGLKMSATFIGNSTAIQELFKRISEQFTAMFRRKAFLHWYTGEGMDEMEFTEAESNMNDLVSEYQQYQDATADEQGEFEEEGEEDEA
Procedure, shortened: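 Tubulin polymerisation kit (>97% pure porcine tubulin, OD-based). Tubulin plus GTP at 37 °C with test agent at 10 μM final; 1% v/v ethanol as vehicle. A340 read every 30 s for 60 min at 37 °C. Fold change in Vmax calculated relative to vehicle; mean of three separate experiments.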

Compound: COc1cc([C@@H]2[C@H](Oc3ccccc3)C(=O)N2c2cc(OC)c(OC)c(OC)c2)cc(OC)c1OC (relative stereo)
- Activity (MCF7 [1]): 0%
- IC50 (MCF7 [2]): 29 µM

Compound: COc1cc([N+](=O)[O-])c([C@@H]2[C@H](Oc3ccccc3)C(=O)N2c2cc(OC)c(OC)c(OC)c2)cc1O (relative stereo)
- Activity (MCF7 [1]): 9.9%
- IC50 (MCF7 [2]): 59 µM

Compound: O=C(O)CCCc1ccc(N(CCCl)CCCl)cc1 [CHLORAMBUCIL]
- Activity (MCF7 [1]): 8%
- IC50 (MCF7 [2]): 97 µM

Compound: COc1ccc([C@@H]2[C@H](Oc3ccccc3)C(=O)N2c2cc(OC)c(OC)c(OC)c2)cc1Br (relative stereo)
- Activity (MCF7 [1]): 6.4%
- IC50 (MCF7 [2]): 5.1 µM

Compound: COc1ccc([C@@H]2[C@H](Oc3ccccc3)C(=O)N2c2cc(OC)c(OC)c(OC)c2)cc1OC (relative stereo)
- Activity (MCF7 [1]): 11.2%
- IC50 (MCF7 [2]): 26 µM

Compound: COc1ccc([C@@H]2[C@H](Oc3ccccc3)C(=O)N2c2cc(OC)c(OC)c(OC)c2)cc1OP(=O)(O)O (relative stereo)
- IC50 (MCF7 [2]): 42 µM

Compound: COc1cc(N2C(=O)[C@@H](Oc3ccccc3)[C@H]2c2ccc(S(C)(=O)=O)cc2)cc(OC)c1OC (relative stereo)
- Activity (MCF7 [1]): 10.2%
- IC50 (MCF7 [2]): 62 µM

Compound: COc1cc(N2C(=O)[C@@H](Oc3ccccc3)[C@H]2c2cccc3ccccc23)cc(OC)c1OC (relative stereo)
- Activity (MCF7 [1]): 4.6%
- IC50 (MCF7 [2]): 53 µM

Compound: COc1ccc([C@@H]2[C@H](Oc3ccccc3)C(=O)N2c2cc(OC)c(OC)c(OC)c2)cc1NC(=O)C(C)N (relative stereo)
- IC50 (MCF7 [2]): 9.2 µM

Compound: COc1ccc([C@@H]2[C@@H](Oc3ccccc3)C(=O)N2c2cc(OC)c(OC)c(OC)c2)cc1[N+](=O)[O-] (relative stereo)
- Activity (MCF7 [1]): 5.2%
- IC50 (MCF7 [2]): 4.1 µM

Compound: COc1ccc([C@@H]2[C@H](Oc3ccccc3)C(=O)N2c2cc(OC)c(OC)c(OC)c2)cc1NC(=O)CN (relative stereo)
- IC50 (MCF7 [2]): 6.5 µM

Compound: COc1ccc([C@@H]2[C@H](Oc3ccccc3)C(=O)N2c2cc(OC)c(OC)c(OC)c2)c(N)c1O (relative stereo)
- Activity (MCF7 [1]): 52%
- IC50 (MCF7 [2]): 19 µM

Compound: COc1cc(N2C(=O)[C@@H](Oc3ccccc3)[C@H]2c2ccc(O)c(O)c2)cc(OC)c1OC (relative stereo)
- Activity (MCF7 [1]): 6%
- IC50 (MCF7 [2]): 4.5 µM

Compound: COc1cc(N2C(=O)[C@@H](Oc3ccccc3)[C@H]2c2ccc(N=[N+]=[N-])cc2)cc(OC)c1OC (relative stereo)
- Activity (MCF7 [1]): 5.8%
- IC50 (MCF7 [2]): 23 µM

Compound: COc1ccc([C@@H]2[C@H](Oc3ccccc3)C(=O)N2c2cc(OC)c(OC)c(OC)c2)c([N+](=O)[O-])c1O (relative stereo)
- Activity (MCF7 [1]): 12.7%
- IC50 (MCF7 [2]): 89 µM

Compound: COc1ccc([C@@H]2[C@@H](Oc3ccccc3)C(=O)N2c2cc(OC)c(OC)c(OC)c2)cc1OP(=O)(O)O (relative stereo)
- IC50 (MCF7 [2]): 23 µM

Compound: COc1ccc([C@@H]2[C@H](Oc3ccccc3)C(=O)N2c2cc(OC)c(OC)c(OC)c2)cc1F (relative stereo)
- Activity (MCF7 [1]): 70%
- IC50 (MCF7 [2]): 6.3 µM

Compound: COc1cc(N2C(=O)[C@@H](Oc3ccccc3)[C@H]2c2ccc(O)cc2)cc(OC)c1OC (relative stereo)
- Activity (MCF7 [1]): 0.1%
- IC50 (MCF7 [2]): 48 µM

Compound: COc1ccc([C@@H]2[C@H](Oc3ccccc3)CN2c2cc(OC)c(OC)c(OC)c2)cc1O
- Activity (MCF7 [1]): 19.8%
- IC50 (MCF7 [2]): 3.3 µM

Compound: COc1ccc([C@@H]2[C@@H](Oc3ccccc3)C(=O)N2c2cc(OC)c(OC)c(OC)c2)cc1Br (relative stereo)
- Activity (MCF7 [1]): 3.9%
- IC50 (MCF7 [2]): 31 µM

Compound: COc1ccc([C@@H]2[C@H](Oc3ccccc3)C(=S)N2c2cc(OC)c(OC)c(OC)c2)cc1O (relative stereo)
- Activity (MCF7 [1]): 4.8%
- IC50 (MCF7 [2]): 7.5 µM

Compound: COc1cccc([C@@H]2[C@H](Oc3ccccc3)C(=O)N2c2cc(OC)c(OC)c(OC)c2)c1 (relative stereo)
- Activity (MCF7 [1]): 22%
- IC50 (MCF7 [2]): 171 µM

Compound: COc1ccc([C@@H]2[C@H](Oc3ccccc3)C(=O)N2c2cc(OC)c(OC)c(OC)c2)cc1[N+](=O)[O-] (relative stereo)
- Activity (MCF7 [1]): 5.3%
- IC50 (MCF7 [2]): 69 µM

Compound: COc1cc(N2C(=O)[C@@H](Oc3ccccc3)[C@H]2c2cc(N)c(OC)c(O)c2)cc(OC)c1OC (relative stereo)
- Activity (MCF7 [1]): 14%
- IC50 (MCF7 [2]): 8.8 µM

Compound: COc1cc(N2C(=O)[C@@H](Oc3ccccc3)[C@H]2c2ccc3c(c2)OCO3)cc(OC)c1OC (relative stereo)
- Activity (MCF7 [1]): 8.3%
- IC50 (MCF7 [2]): 48 µM

Compound: CCOC(=O)/C=C/c1ccc([C@@H]2[C@H](Oc3ccccc3)C(=O)N2c2cc(OC)c(OC)c(OC)c2)cc1 (relative stereo)
- IC50 (MCF7 [2]): 87 µM

Compound: COc1ccc([C@@H]2[C@H](Oc3ccccc3)C(=O)N2c2cc(OC)c(OC)c(OC)c2)cc1NC(=O)CCCc1ccc(N(CCCl)CCCl)cc1 (relative stereo)
- Activity (MCF7 [1]): 3.2%
- IC50 (MCF7 [2]): 145 µM

Compound: COc1ccc(N2C(=O)[C@@H](Oc3ccccc3)[C@H]2c2ccc(OC)c(O)c2)cc1 (relative stereo)
- Activity (MCF7 [1]): 10.4%
- IC50 (MCF7 [2]): 49 µM

Compound: COc1cc(N)c([C@@H]2[C@H](Oc3ccccc3)C(=O)N2c2cc(OC)c(OC)c(OC)c2)cc1O (relative stereo)
- Activity (MCF7 [1]): 70%
- IC50 (MCF7 [2]): 20 µM

Compound: COc1cc2c(c(OC)c1OC)-c1ccc(OC)c(=O)cc1[C@@H](NC(C)=O)CC2
- Activity (MCF7 [3]): Active

Compound: COc1cc(N2C(=O)[C@@H](Oc3ccccc3)[C@H]2c2ccc(SC)cc2)cc(OC)c1OC (relative stereo)
- Activity (MCF7 [1]): 8.1%
- IC50 (MCF7 [2]): 7.7 µM

Compound: COc1cc(N2C(=O)[C@@H](Oc3ccccc3)[C@H]2c2ccc(Br)cc2)cc(OC)c1OC (relative stereo)
- IC50 (MCF7 [2]): 48 µM

Compound: COc1ccc([C@@H]2[C@@H](Oc3ccccc3)C(=O)N2c2cc(OC)c(OC)c(OC)c2)cc1NC(=O)C(C)N (relative stereo)
- IC50 (MCF7 [2]): 0.23 µM

Compound: COc1cc(N2C(=O)[C@@H](Oc3ccccc3)[C@H]2c2ccc([S+](C)[O-])cc2)cc(OC)c1OC (relative stereo)
- Activity (MCF7 [1]): 1.7%
- IC50 (MCF7 [2]): 20 µM

Compound: COc1ccc([C@@H]2[C@H](Oc3ccccc3)C(=O)N2c2cc(OC)c(OC)c(OC)c2)cc1 (relative stereo)
- Activity (MCF7 [1]): 6.5%
- IC50 (MCF7 [2]): 35 µM

Compound: COc1cc(N2C(=O)[C@@H](Oc3ccccc3)[C@H]2c2ccc(N(C)C)cc2)cc(OC)c1OC (relative stereo)
- Activity (MCF7 [1]): 5.9%
- IC50 (MCF7 [2]): 31 µM
- fold change (FC) (Tubulin (Sus scrofa)): 0

Compound: COc1cc(N2C(=O)[C@@H](Oc3ccccc3)[C@H]2c2ccc3ccccc3c2)cc(OC)c1OC (relative stereo)
- Activity (MCF7 [1]): 10.7%
- IC50 (MCF7 [2]): 282 µM

Compound: COc1cc(N2C(=O)[C@@H](Oc3ccccc3)[C@H]2c2cc(O)c(OC)c([N+](=O)[O-])c2)cc(OC)c1OC (relative stereo)
- Activity (MCF7 [1]): 12.1%
- IC50 (MCF7 [2]): 69 µM

Compound: COc1cc(N2C(=O)[C@@H](Oc3ccccc3)[C@H]2c2ccc(C#N)cc2)cc(OC)c1OC (relative stereo)
- Activity (MCF7 [1]): 4.8%
- IC50 (MCF7 [2]): 31.6 µM

Compound: COc1cc(N2C(=O)[C@@H](Oc3ccccc3)[C@H]2c2cccc(O)c2)cc(OC)c1OC (relative stereo)
- Activity (MCF7 [1]): 22%
- IC50 (MCF7 [2]): 54 µM

Compound: COc1cc(N2C(=O)[C@@H](Oc3ccccc3)[C@H]2c2cccc(N)c2)cc(OC)c1OC (relative stereo)
- Activity (MCF7 [1]): 48%
- IC50 (MCF7 [2]): 17 µM

Compound: COc1cc(N2C(=O)[C@@H](Oc3ccccc3)[C@H]2c2ccc([N+](=O)[O-])cc2)cc(OC)c1OC (relative stereo)
- Activity (MCF7 [1]): 27%
- IC50 (MCF7 [2]): 63 µM

Compound: COc1cc(N2C(=O)[C@H](Oc3ccccc3)[C@H]2c2ccc(C#N)cc2)cc(OC)c1OC (relative stereo)
- Activity (MCF7 [1]): 2.1%
- IC50 (MCF7 [2]): 168 µM
- fold change (FC) (Tubulin (Sus scrofa)): 0

Compound: COc1ccc([C@@H]2[C@@H](Oc3ccccc3)C(=O)N2c2cc(OC)c(OC)c(OC)c2)cc1 (relative stereo)
- Activity (MCF7 [1]): 7.3%
- IC50 (MCF7 [2]): 6.9 µM

Compound: COc1ccc([C@@H]2[C@H](Oc3ccccc3)C(=O)N2c2cc(OC)c(OC)c(OC)c2)cc1OC(=O)CCCc1ccc(N(CCCl)CCCl)cc1 (relative stereo)
- Activity (MCF7 [1]): 8%
- IC50 (MCF7 [2]): 0.41 µM

Compound: COc1cc([C@@H]2[C@H](Oc3ccccc3)C(=O)N2c2cc(OC)c(OC)c(OC)c2)ccc1O (relative stereo)
- Activity (MCF7 [1]): 5.1%
- IC50 (MCF7 [2]): 32 µM

Compound: COc1cc(N2C(=O)[C@@H](Oc3ccccc3)[C@H]2c2cccc([N+](=O)[O-])c2)cc(OC)c1OC (relative stereo)
- Activity (MCF7 [1]): 16.7%
- IC50 (MCF7 [2]): 30 µM

Compound: COc1cc(N2C(=O)[C@@H](Oc3ccccc3)[C@H]2c2ccc(N)cc2)cc(OC)c1OC (relative stereo)
- Activity (MCF7 [1]): 14.7%
- IC50 (MCF7 [2]): 160 µM

Compound: COc1ccc([C@@H]2[C@H](Oc3cc(OC)c(OC)c(OC)c3)C(=O)N2c2cc(OC)c(OC)c(OC)c2)cc1O (relative stereo)
- Activity (MCF7 [1]): 10.9%
- IC50 (MCF7 [2]): 33 µM

Compound: COc1ccc([C@@H]2[C@H](Oc3ccccc3)C(=O)N2c2cc(OC)c(OC)c(OC)c2)cc1N
- Activity (MCF7 [1]): 7.7%
- IC50 (MCF7 [2]): 12.2 µM
